Usually IC50 stands for the concentration that gives 50% inhibition. What is called Ki is a measure of affinity in units of concentration, obtained from inhibition or displacement.

Data set [1] has as its target T1, Acetylcholinesterase (Homo sapiens, UniProt P22303). The data set is described as follows: Inhibition of human recombinant AChE expressed in HEK293 cells using acetylthiocholine iodide as substrate preincubated for 30 mins followed by substrate addition measured after 30 mins by Ellman's method. In general terms: DTNB colorimetry detects thiols as they appear.
Data set [2] addresses T2, Amine oxidase [flavin-containing] A (Homo sapiens, UniProt P21397).
T2 sequence (P21397 whole entry): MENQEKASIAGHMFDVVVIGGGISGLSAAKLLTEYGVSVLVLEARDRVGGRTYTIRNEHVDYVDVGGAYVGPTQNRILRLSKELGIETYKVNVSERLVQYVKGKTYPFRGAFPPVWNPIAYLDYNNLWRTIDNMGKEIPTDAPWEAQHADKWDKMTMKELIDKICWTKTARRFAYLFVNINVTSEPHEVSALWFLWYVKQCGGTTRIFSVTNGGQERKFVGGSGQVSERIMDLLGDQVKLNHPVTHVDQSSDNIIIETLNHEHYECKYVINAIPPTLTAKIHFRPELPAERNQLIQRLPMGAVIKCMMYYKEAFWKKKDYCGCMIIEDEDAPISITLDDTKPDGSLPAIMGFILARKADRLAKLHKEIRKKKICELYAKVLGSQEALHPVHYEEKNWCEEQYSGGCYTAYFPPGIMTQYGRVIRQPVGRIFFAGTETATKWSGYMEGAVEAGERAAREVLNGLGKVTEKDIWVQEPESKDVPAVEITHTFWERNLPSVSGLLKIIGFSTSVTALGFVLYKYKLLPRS
The data set is described as follows: Inhibition of human recombinant MAOA using p-tyramine as substrate preincubated for 30 mins followed by substrate addition measured for 1 hr by horse-radish peroxidase/amplex red-based fluorometric method.

Data set [3] deals with T3, Cholinesterase (Homo sapiens, UniProt P06276). The experiment in a line: Inhibition of human recombinant BuChE expressed in HEK293 cells using S-butyrylthiocholine iodide as substrate preincubated for 30 mins followed by substrate addition measured after 30 mins by Ellman's method. In outline: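 Ellman assay in 0.1 M phosphate buffer pH 8.0 with 0.05 U/mL BuChE and 0.35 mM DTNB. Serial inhibitor dilutions pre-incubated 30 min at 37 °C, then 0.5 mM S-butyrylthiocholine iodide (final) added. Reaction followed at least 30 min at 405 nm. IC50 from dose-response curves; mean ± S.E.M., at least three experiments in triplicate.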

Data set [4] addresses T4, Amine oxidase [flavin-containing] B (Homo sapiens, UniProt P27338).
T4 sequence (P27338 whole entry): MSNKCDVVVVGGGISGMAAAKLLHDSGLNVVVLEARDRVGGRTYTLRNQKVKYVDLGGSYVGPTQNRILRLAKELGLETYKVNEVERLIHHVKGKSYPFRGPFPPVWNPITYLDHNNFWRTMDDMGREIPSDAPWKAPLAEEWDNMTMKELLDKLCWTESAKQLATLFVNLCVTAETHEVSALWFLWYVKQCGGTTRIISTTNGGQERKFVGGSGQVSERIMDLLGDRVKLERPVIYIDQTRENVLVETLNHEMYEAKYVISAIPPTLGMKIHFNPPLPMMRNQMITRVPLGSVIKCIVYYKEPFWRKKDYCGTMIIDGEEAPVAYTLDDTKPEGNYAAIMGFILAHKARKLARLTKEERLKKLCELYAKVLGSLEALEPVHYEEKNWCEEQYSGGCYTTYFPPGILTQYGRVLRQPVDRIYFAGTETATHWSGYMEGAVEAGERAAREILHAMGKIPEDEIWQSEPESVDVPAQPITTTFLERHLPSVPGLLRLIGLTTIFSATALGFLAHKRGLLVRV
The data set is described as follows: Inhibition of human recombinant MAOB using p-tyramine as substrate preincubated for 30 mins followed by substrate addition measured for 1 hr by horse-radish peroxidase/amplex red-based fluorometric method.

For data set [5], the target named is T2, Amine oxidase [flavin-containing] A. The experiment in a line: Inhibition of human recombinant MAOA using p-tyramine as substrate preincubated for 120 mins followed by substrate addition measured for 1 hr by horse-radish peroxidase/amplex red-based fluorometric method. The gist of the method:
(§1)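 Time-dependent series: hrMAO-A pre-incubated with increasing inhibitor concentrations for varied times (0–240 min) before addition of p-tyramine. Fluorometric HRP/Amplex UltraRed read-out as in the standard assay (1 mM p-tyramine, pH 7.4 phosphate, ex 530/em 590). IC50 derived from a dose-response curve at each pre-incubation time.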

A short description of data set [6]: Metal chelating activity of the compound assessed as compound-Zn2+ complex formation at 10 uM after 15 hrs by UV-Vis spectrophotometric method. Type of data set: physicochemical. In outline: (§2)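 Run in distilled water at room temperature: UV-Vis spectra (220–300 nm, 1 cm quartz) of 10 μM compound with CuSO4 or ZnSO4 at 1–5 μM. Complexation followed at 262 nm. Stoichiometry by Job's method: 21 mixtures, total concentration 10 μM, proportions varied 0–100%.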

A short description of data set [7]: Metal chelating activity of the compound assessed as compound-Cu2+ complex formation at 10 uM after 5 mins by UV-Vis spectrophotometric method. Type of data set: physicochemical. The gist of the method:
as §2

Data set [8] addresses T2, Amine oxidase [flavin-containing] A. The experiment in a line: Inhibition of human recombinant MAOA using p-tyramine as substrate preincubated for 240 mins followed by substrate addition measured for 1 hr by horse-radish peroxidase/amplex red-based fluorometric method. The gist of the method: as §1
The target is the same in data set [9]. The data set is described as follows: Inhibition of human recombinant MAOA using p-tyramine as substrate preincubated for 60 mins followed by substrate addition measured for 1 hr by horse-radish peroxidase/amplex red-based fluorometric method. In outline:
as §1

Data set [10] shares this target. The experiment in a line: Inhibition of human recombinant MAOA using p-tyramine as substrate preincubated for 15 mins followed by substrate addition measured for 1 hr by horse-radish peroxidase/amplex red-based fluorometric method. The gist of the method: as §1
Data set [11] deals with T1, Acetylcholinesterase. The experiment in a line: Mixed-type inhibition of human recombinant AChE expressed in HEK293 cells using acetylthiocholine iodide as substrate preincubated for 30 mins followed by substrate addition measured after 30 mins by Lineweaver-Burk plot analysis.
In data set [12] the target is T2, Amine oxidase [flavin-containing] A. The data set is described as follows: Inhibition of human recombinant MAOA using p-tyramine as substrate measured for 1 hr by horse-radish peroxidase/amplex red-based fluorometric method. The gist of the method: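 Human recombinant MAO-A (360 mU/mL) pre-incubated 30 min at 37 °C with serial inhibitor dilutions. Reaction started with 1 mM p-tyramine, 40 U/mL HRP and 25 μM Amplex UltraRed (final) in 0.25 mM sodium phosphate pH 7.4. Resorufin fluorescence (ex 530/em 590) read continuously ≥1 h. Water controls, no-substrate blanks. IC50 from dose-response curves; mean ± S.E.M., ≥3 experiments in triplicate.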

Data set [13] addresses T3, Cholinesterase. The data set is described as follows: Mixed-type inhibition of human recombinant BuChE expressed in HEK293 cells using S-butyrylthiocholine iodide as substrate preincubated for 30 mins followed by substrate addition measured after 30 mins by Lineweaver-Burk plot analysis.
Data set [14] has as its target T2, Amine oxidase [flavin-containing] A. The experiment in a line: Inhibition of human recombinant MAOA using p-tyramine as substrate preincubated for 180 mins followed by substrate addition measured for 1 hr by horse-radish peroxidase/amplex red-based fluorometric method. The gist of the method: as §1

T1 sequence (P22303 whole entry): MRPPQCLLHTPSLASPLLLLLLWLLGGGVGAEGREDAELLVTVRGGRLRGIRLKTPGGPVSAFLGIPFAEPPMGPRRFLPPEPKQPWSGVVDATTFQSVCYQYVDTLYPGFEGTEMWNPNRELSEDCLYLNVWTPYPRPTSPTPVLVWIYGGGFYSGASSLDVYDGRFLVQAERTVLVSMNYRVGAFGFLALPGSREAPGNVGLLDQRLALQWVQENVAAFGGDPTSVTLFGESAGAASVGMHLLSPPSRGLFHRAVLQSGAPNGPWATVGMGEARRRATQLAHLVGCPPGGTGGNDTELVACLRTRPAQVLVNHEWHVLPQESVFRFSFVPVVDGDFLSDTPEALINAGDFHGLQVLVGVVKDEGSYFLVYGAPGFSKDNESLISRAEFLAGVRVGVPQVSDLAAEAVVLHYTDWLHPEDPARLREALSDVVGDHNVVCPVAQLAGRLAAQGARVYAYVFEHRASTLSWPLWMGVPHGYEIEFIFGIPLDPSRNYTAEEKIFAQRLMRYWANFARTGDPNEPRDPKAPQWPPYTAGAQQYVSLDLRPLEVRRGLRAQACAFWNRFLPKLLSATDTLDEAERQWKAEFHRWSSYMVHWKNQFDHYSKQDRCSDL
T3 sequence (P06276 whole entry): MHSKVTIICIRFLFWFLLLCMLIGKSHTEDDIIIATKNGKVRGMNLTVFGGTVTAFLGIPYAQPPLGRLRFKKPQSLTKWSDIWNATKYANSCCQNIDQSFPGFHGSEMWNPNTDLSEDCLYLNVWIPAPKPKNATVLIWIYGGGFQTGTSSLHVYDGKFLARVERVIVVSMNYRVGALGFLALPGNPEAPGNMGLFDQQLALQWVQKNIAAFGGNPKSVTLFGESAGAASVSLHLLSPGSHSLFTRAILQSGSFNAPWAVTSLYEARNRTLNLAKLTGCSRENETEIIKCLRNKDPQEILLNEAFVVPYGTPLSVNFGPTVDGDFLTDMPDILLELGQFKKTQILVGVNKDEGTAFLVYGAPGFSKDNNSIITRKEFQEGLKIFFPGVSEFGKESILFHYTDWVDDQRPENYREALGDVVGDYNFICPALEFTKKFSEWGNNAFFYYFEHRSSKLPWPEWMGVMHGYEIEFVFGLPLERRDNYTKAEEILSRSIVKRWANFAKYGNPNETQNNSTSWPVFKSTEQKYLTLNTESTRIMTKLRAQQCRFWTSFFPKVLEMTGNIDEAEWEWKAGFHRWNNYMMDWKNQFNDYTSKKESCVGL

Turning to `C#CCN(Cc1ccc(O)c2ncccc12)C(C#N)CCC1CCN(Cc2ccccc2)CC1` (centres undefined), the IC50 at Acetylcholinesterase [1] was found to be 0.35 µM; in data set [2], 6.7 µM; at Cholinesterase [3], 2.1 µM; in data set [4], 11.8 µM.
With `C#CCN(CCC1CCN(Cc2ccccc2)CC1)Cc1ccc2cccc(O)c2n1`, the IC50 at Acetylcholinesterase [1] was 4.1 µM; in data set [2], 35.6 µM; at Cholinesterase [3], 0.079 µM; in data set [4], more than 100 µM.
On to `C#CCN(Cc1ccc2cccc(O)c2n1)C(C#N)C1CCN(Cc2ccccc2)CC1` (centres undefined), for which the 50% inhibitory concentration (IC50) is 64.2 µM on Acetylcholinesterase [1], 10.2 µM in [2], 0.03 µM on Cholinesterase [3] and more than 100 µM in [4].
As to `C#CCN(Cc1ccc2cccc(O)c2n1)C(C#N)CCC1CCN(Cc2ccccc2)CC1` (centres undefined), the IC50 on Acetylcholinesterase [1] is 0.029 µM; in [5], 1.9 µM; in data set [2], 6.2 to 10.1 µM; in [8], 1.1 µM; at Cholinesterase [3] it was 0.039 µM; in data set [9] it was 3.8 µM. Besides, the IC50 is 20.8 µM in [10], more than 100 µM in [4], 187 µM in data set [12] and 1.6 µM in data set [14]. Besides, the inhibition constant (Ki) at Acetylcholinesterase [1] came to 0.015 µM; on Cholinesterase [3] it was 0.052 µM; at Acetylcholinesterase [11] it was 0.0149 µM; at Cholinesterase [13] it was 0.0525 µM. The result in data set [6] and in data set [7] was Active.
Regarding `C#CCN(Cc1ccc2cccc(O)c2n1)CC1CCN(Cc2ccccc2)CC1`, the 50% inhibitory concentration (IC50) at Acetylcholinesterase [1] is 9.7 µM; in data set [2] it was 46.5 µM; at Cholinesterase [3], 0.064 µM; in data set [4], more than 100 µM.
With `C#CCN(CCCC1CCN(Cc2ccccc2)CC1)Cc1ccc2cccc(O)c2n1`, the IC50 at Acetylcholinesterase [1] was 1.5 µM; in [2], 37 µM; on Cholinesterase [3], 0.023 µM; in data set [4], more than 100 µM.
Take `C#CCN(Cc1ccc2cccc(O)c2n1)C(C#N)CC1CCN(Cc2ccccc2)CC1` (centres undefined): the IC50 is 3.3 µM on Acetylcholinesterase [1], 12.2 µM in data set [2], 0.002 µM at Cholinesterase [3] and more than 100 µM in data set [4].
As for `C#CCN(C)CCCOc1ccc(Cl)cc1Cl` [CLORGILINE], the half-maximal inhibitory concentration (IC50) on Acetylcholinesterase [1] and at Cholinesterase [3] was more than 500 µM each time.
With `C#CCN(C)[C@H](C)Cc1ccccc1` [SELEGILINE], the concentration for half-maximal inhibition (IC50) on Acetylcholinesterase [1] and at Cholinesterase [3] was more than 500 µM each time.
